From ChEMBL document CHEMBL3259810, “Design and synthesis of 3,4-dihydro-2H-benzo[h]chromene derivatives as potential NF-κB inhibitors” (Bioorg Med Chem Lett, 2014)

Columns and labels:
NCI-H23 = experiment: Cytotoxicity against human NCI-H23 cells assessed as growth inhibition after 72 hrs by SRB assay; assay type: functional; details: NCI-H23, 72 h
[1] = molecular target: T1, Nuclear factor NF-kappa-B complex (Homo sapiens) (UniProt Q00653+P19838+Q04206); experiment: Inhibition of transcriptional activity of NF-kappaB (unknown origin) transfected in LPS-stimulated mouse RAW264.7 cells at 100 uM after 16 hrs by secretory alkaline phosphatase reporter gene assay relative to control; assay type: cell-based
T1 sequence (P19838 whole entry, looked up): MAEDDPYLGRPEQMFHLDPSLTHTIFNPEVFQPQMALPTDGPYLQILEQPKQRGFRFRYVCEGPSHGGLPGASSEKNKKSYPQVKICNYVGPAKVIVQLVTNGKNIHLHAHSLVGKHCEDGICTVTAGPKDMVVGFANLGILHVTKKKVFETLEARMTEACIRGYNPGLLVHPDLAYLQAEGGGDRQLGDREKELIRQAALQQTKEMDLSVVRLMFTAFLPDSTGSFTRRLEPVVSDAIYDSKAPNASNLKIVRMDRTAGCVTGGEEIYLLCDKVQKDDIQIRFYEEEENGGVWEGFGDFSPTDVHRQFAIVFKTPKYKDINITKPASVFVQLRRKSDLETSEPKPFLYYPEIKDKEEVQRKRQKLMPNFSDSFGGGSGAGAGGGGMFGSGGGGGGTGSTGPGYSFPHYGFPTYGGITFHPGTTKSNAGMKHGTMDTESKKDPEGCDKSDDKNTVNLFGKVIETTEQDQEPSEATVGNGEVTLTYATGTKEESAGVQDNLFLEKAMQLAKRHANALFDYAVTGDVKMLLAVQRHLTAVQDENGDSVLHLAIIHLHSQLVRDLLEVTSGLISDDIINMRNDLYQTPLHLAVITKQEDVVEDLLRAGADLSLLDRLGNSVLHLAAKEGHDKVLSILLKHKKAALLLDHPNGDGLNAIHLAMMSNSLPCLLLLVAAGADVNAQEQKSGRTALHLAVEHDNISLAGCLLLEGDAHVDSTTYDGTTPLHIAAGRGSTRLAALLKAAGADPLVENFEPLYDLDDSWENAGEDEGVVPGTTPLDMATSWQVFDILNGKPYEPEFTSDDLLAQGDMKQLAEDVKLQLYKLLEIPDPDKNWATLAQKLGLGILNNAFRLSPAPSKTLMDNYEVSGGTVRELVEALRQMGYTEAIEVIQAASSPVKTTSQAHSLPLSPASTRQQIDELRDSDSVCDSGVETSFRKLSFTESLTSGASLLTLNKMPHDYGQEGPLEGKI
T1 sequence (Q00653 whole entry, looked up): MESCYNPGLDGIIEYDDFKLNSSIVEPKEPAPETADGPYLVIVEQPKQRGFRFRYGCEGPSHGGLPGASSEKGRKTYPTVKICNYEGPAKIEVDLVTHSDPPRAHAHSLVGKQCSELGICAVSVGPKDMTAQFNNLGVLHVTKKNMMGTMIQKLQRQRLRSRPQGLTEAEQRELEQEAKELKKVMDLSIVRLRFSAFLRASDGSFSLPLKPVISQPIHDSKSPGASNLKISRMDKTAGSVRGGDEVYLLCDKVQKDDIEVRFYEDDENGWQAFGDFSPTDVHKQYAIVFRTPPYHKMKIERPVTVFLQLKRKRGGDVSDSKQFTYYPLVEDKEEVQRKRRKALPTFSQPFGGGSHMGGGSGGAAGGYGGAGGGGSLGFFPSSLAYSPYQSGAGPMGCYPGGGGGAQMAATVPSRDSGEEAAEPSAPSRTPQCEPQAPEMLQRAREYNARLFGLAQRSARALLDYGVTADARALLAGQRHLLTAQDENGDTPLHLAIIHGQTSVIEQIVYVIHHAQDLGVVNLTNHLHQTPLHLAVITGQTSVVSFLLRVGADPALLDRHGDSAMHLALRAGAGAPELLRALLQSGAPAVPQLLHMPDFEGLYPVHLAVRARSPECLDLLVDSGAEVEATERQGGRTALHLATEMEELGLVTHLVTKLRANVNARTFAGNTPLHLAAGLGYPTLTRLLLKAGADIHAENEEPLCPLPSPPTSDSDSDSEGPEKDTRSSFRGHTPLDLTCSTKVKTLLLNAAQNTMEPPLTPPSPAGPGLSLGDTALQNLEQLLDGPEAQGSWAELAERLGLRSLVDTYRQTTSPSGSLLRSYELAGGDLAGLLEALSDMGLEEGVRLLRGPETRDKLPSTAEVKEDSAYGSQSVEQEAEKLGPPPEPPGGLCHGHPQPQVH
T1 sequence (Q04206 whole entry, looked up): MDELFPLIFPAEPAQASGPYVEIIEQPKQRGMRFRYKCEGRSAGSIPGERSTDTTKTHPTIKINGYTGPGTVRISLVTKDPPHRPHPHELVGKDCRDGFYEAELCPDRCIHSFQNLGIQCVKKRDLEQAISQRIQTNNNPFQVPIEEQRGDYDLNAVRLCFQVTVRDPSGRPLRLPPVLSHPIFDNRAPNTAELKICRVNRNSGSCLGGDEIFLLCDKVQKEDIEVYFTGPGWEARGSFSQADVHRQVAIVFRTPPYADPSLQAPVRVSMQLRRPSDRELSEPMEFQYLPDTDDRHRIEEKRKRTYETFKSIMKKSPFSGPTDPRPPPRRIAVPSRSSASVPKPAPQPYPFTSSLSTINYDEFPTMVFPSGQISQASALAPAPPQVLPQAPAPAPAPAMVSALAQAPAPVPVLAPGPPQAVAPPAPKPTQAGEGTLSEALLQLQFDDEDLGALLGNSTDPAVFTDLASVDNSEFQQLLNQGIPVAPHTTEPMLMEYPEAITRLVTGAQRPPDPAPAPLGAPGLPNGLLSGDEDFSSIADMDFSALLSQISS
In short: (§1)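 LPS-stimulated RAW 264.7 macrophages carrying NF-κB-driven SEAP reporter; cell-free media heated 65℃ 5 min, then reacted with 500 µM 4-methylumbelliferyl phosphate, 2 M diethanolamine, 1 mM MgCl₂ in the dark at room temperature for 1 h. Fluorescence read at excitation 360 nm / emission 449 nm (RFU). Percent inhibition tested at 100 μM; IC₅₀ as mean of three experiments.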

[2] = molecular target: Nuclear factor NF-kappa-B complex (Homo sapiens, UniProt P19838+Q00653+Q04206); experiment: Inhibition of transcriptional activity of NF-kappaB (unknown origin) transfected in LPS-stimulated mouse RAW264.7 cells after 16 hrs by secretory alkaline phosphatase reporter gene assay; assay type: cell-based; in short: as §1
Chain of Nuclear factor NF-kappa-B complex (P19838 1-433 limits assumed): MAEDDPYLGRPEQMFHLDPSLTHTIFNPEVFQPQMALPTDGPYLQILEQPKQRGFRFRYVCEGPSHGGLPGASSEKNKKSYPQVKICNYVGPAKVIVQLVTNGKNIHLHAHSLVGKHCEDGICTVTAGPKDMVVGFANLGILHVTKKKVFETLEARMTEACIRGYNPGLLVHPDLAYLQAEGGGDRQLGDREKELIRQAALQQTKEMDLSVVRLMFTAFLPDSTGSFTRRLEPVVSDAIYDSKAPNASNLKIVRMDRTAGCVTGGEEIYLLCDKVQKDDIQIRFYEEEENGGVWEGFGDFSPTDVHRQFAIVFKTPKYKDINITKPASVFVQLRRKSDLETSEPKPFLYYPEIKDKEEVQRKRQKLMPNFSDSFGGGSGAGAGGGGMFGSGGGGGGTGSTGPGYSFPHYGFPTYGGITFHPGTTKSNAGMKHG
Chain of Nuclear factor NF-kappa-B complex (Q00653 1-454 limits assumed): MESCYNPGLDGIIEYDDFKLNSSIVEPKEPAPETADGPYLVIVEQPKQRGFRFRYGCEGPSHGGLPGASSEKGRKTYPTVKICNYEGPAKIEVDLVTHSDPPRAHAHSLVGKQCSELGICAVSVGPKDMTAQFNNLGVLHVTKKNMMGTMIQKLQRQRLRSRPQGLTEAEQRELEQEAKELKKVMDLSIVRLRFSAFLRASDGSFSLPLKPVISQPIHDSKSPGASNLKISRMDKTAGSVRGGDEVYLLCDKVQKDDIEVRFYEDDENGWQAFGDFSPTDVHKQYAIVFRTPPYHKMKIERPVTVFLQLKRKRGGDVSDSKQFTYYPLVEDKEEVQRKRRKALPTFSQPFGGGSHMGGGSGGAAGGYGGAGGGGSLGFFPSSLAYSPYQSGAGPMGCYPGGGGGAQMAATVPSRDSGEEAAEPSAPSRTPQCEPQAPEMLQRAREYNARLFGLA
Chain of Nuclear factor NF-kappa-B complex (Q04206 whole entry): as the sequence (Q04206 whole entry, looked up) above

[3] = molecular target: T1, Nuclear factor NF-kappa-B complex (Homo sapiens); experiment: Potency index, ratio of PDTC IC50 to compound IC50 for inhibition of transcriptional activity of NF-kappaB (unknown origin) transfected in LPS-stimulated mouse RAW264.7 cells

inhibition [1] [%]	IC50 [2] [µM]	Ratio IC50 [3]	Compound	GI50 (NCI-H23) [µM]
> 100	5.8		O=C(Nc1ccc(Cl)cc1)C1CCc2ccc3ccccc3c2O1 (stereo unspecified)	2.79
66	63.8		O=C(Nc1cc(C(F)(F)F)cc(C(F)(F)F)c1)C1CCc2ccc3ccccc3c2O1 (stereo unspecified)	11.2
88	44.5		COc1ccc(NCC2CCc3ccc4ccccc4c3O2)cc1 (stereo unspecified)	12.8
87	27.9		O=C(Nc1cccc(Cl)c1)C1CCc2ccc3ccccc3c2O1 (stereo unspecified)	> 30
> 100	48.6		O=C(NCC1CCc2ccc3ccccc3c2O1)c1ccccc1 (stereo unspecified)	11.4
91	12.3		O=C(Nc1ccccc1O)C1CCc2ccc3ccccc3c2O1 (stereo unspecified)	> 30
	40.1		COc1cc2c(cc1O)CCC(C(=O)Nc1ccccc1)O2 (stereo unspecified)	
94	26.5		Clc1ccc(NCC2CCc3ccc4ccccc4c3O2)cc1 (stereo unspecified)	29.8
> 100	14.6		c1ccc(CNCC2CCc3ccc4ccccc4c3O2)cc1 (stereo unspecified)	10.4
36			Clc1cccc(NCC2CCc3ccc4ccccc4c3O2)c1 (stereo unspecified)	17.2
31			CC(C)C(=O)NCC1CCc2ccc3ccccc3c2O1 (stereo unspecified)	> 30
> 100	5		O=C(Nc1ccc(O)cc1)C1CCc2ccc3ccccc3c2O1 (stereo unspecified)	11.3
77	56.3		CC(C)CC(=O)NCC1CCc2ccc3ccccc3c2O1 (stereo unspecified)	> 30
35			CC(=O)NCC1CCc2ccc3ccccc3c2O1 (stereo unspecified)	> 30
49			c1ccc(NCC2CCc3ccc4ccccc4c3O2)cc1 (stereo unspecified)	25.8
42			FC(F)(F)c1ccc(NCC2CCc3ccc4ccccc4c3O2)cc1 (stereo unspecified)	> 30
52	96.7		O=C(Nc1cc(Cl)cc(Cl)c1)C1CCc2ccc3ccccc3c2O1 (stereo unspecified)	> 30
40			O=C(Nc1ccc(Cl)c(Cl)c1)C1CCc2ccc3ccccc3c2O1 (stereo unspecified)	23.5
> 100	27.1		CC(C)CNCC1CCc2ccc3ccccc3c2O1 (stereo unspecified)	11.7
> 100	2.4	15	O=C(Nc1ccccc1C(F)(F)F)C1CCc2ccc3ccccc3c2O1 (stereo unspecified)	0.521
> 100	25.9		CC(C)CCNCC1CCc2ccc3ccccc3c2O1 (stereo unspecified)	11.3
62	43.5		O=C(Nc1ccccc1)C1CCc2ccc3ccccc3c2O1 (stereo unspecified)	> 30
96	56.3		FC(F)(F)c1cc(NCC2CCc3ccc4ccccc4c3O2)cc(C(F)(F)F)c1 (stereo unspecified)	14.6
> 100	12.9		O=C(Nc1ccc(C(F)(F)F)cc1)C1CCc2ccc3ccccc3c2O1 (stereo unspecified)	3.48
> 100	12.9		COc1ccc(NC(=O)C2CCc3ccc4ccccc4c3O2)cc1 (stereo unspecified)	3.98
39			CCNCC1CCc2ccc3ccccc3c2O1 (stereo unspecified)	> 30

Compound	inhibition [1] [%]	IC50 [2] [µM]	Ratio IC50 [3]	GI50 (NCI-H23) [µM]
S=C(S)N1CCCC1 [PYRROLIDINE DITHIOCARBAMATE]		37.2		
